Results published in article PMC4582152 (International Journal of Biological Sciences, 2015).

Assays:
DhelOBP21-T119N mutant = assay: Competitive fluorescence binding assay with 1-NPN as probe, mutant T119N; design: species or system Dastarcus helophoroides; conditions: for Binding ability of mutant T119N compared with DhelOBP-WT: pH 7.4; for Binding affinity of mutant T119N compared with DhelOBP-WT: pH 5.0
How it was run: (§1)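 Competitive displacement at pH 7.4 or pH 5.0: 2 μM recombinant protein with a standard concentration of 1-NPN, titrated with aliquots of odorant volatiles (stocks in methanol). Fluorescence is read as for the 1-NPN titration. IC50 is the competitor concentration that halves the initial fluorescence. Ki = IC50/(1+[1-NPN]/K1-NPN), using the Scatchard Kd. Three independent measurements; reported as 1/Ki*1000.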

DhelOBP21-I84N mutant = assay: Competitive fluorescence binding assay with 1-NPN as probe, mutant I84N; design: species or system Dastarcus helophoroides
How it was run: as §1

Cc1cc(C(C)(C)C)c(O)c(C(C)(C)C)c1 [Butylated hydroxytoluene, butylated hydroxytoluene]
Binding ability of mutant T119N compared with DhelOBP-WT (DhelOBP21-T119N mutant): greater binding ability | Binding affinity of mutant I84N compared with DhelOBP-WT (DhelOBP21-I84N mutant; pH 5.0): relatively higher affinities

C=C1C2CCC(C2)C1(C)C (stereo not shown) [Camphene, camphene]
Binding affinity of mutant T119N compared with DhelOBP-WT (DhelOBP21-T119N mutant): did not show any apparent difference | Binding ability of mutant T119N compared with DhelOBP-WT (DhelOBP21-T119N mutant): declined significantly | Binding affinity of mutant I84N compared with DhelOBP-WT (DhelOBP21-I84N mutant; pH 5.0): did not show any apparent difference

CC12CCC(CC1=O)C2(C)C (stereo not shown) [Camphor, camphor]
Binding affinity of mutant T119N compared with DhelOBP-WT (DhelOBP21-T119N mutant): did not show any apparent difference | Binding affinity of mutant I84N compared with DhelOBP-WT (DhelOBP21-I84N mutant; pH 5.0): did not show any apparent difference

C=CC(=C)CCC=C(C)C [Myrcene, myrcene]
Binding ability of mutant T119N compared with DhelOBP-WT (DhelOBP21-T119N mutant): declined significantly

CC1=CCC(=C(C)C)CC1 [Terpinolene]
Binding affinity of mutant T119N compared with DhelOBP-WT (DhelOBP21-T119N mutant): relatively higher affinity | Binding affinity of mutant I84N compared with DhelOBP-WT (DhelOBP21-I84N mutant; pH 7.4): better than with DhelOBP-WT
